Assay results reported in ChEMBL document CHEMBL1828502, “Quinolinyl and quinolinyl N-oxide chalcones: synthesis, antifungal and cytotoxic activities” (Eur J Med Chem, 2011).
Values after ≈ are worked out from the molar mass of the structure shown.

What was measured:
Candida tropicalis [1] = assay: Antifungal activity against Candida tropicalis by two fold serial dilution method; type: functional
How it was run: (§1)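 Broth microdilution MIC following CLSI M27-A2 with twofold serial dilutions; strains ATCC 18804 (C. albicans), ATCC 22019 (C. parapsilosis), ATCC 750 (C. tropicalis), ATCC 32608 (C. gattii), kept on Sabouraud dextrose agar at 4 °C. Amphotericin B and trimethoprim/sulfamethoxazole served as positive controls.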

Candida albicans = assay: Antifungal activity against Candida albicans by two fold serial dilution method; type: functional; how it was run: as §1
[2] = system: Cryptococcus gattii species complex; assay: Antifungal activity against Cryptococcus gattii by two fold serial dilution method; type: functional, Cryptococcus bacillisporus; how it was run: as §1
Candida parapsilosis = assay: Antifungal activity against Candida parapsilosis by two fold serial dilution method; type: functional; conditions: Lodderomyces parapsilosis; how it was run: as §1
[3] = system: Paracoccidioides brasiliensis; assay: Antifungal activity against Paracoccidioides brasiliensis Pb18 by serial dilution method; type: functional
HL-60 = assay: Anticancer activity against human HL60 cells after 48 hrs by MTT assay; type: functional, cell-based
How it was run: (§2)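 HL60 and Jurkat leukemia lines plated at 50,000 and 100,000 cells/well respectively and pre-incubated 24 h at 37 °C, 5% CO2. Compounds dissolved in DMSO and tested over a concentration range of […] for 48 h. Viability read by MTT reduction (4 h), formazan dissolved in acidic isopropanol, OD 590 nm. Values normalized to 0.05% DMSO control; IC50 taken graphically from dose-effect curves. Triplicate, three separate days.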

[4] = system: Cryptococcus gattii species complex; assay: Antifungal activity against Cryptococcus gattii by two fold serial dilution method after 3 days by broth microdilution method in presence of 1 M osmotic stabilizer sorbitol; type: functional, Cryptococcus bacillisporus; conditions: 72 h
TK-10 = assay: Anticancer activity against human TK10 cells after 48 hrs by sulforhodamine B assay; type: functional, cell-based
How it was run: (§3)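 Solid tumour lines from NCI (NCI colorimetric protocol), seeded and pre-incubated 24 h at 37 °C, 5% CO2, then exposed to compounds for 48 h. Proteins fixed with trichloroacetic acid, stained with sulforhodamine B, dye dissolved in 10 mM Tris, absorbance at 515 nm compared against initial-density control wells. IC50 from dose-response curves built with 1:2 serial dilutions; duplicate, repeated at least three times.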

Candida tropicalis [5] = assay: Antifungal activity against Candida tropicalis after 2 days by broth microdilution method in presence of 1 M osmotic stabilizer sorbitol; type: functional; conditions: 48 h
Jurkat = assay: Anticancer activity against human Jurkat cells after 48 hrs by MTT assay; type: functional, cell-based; how it was run: as §2
MCF7 = assay: Anticancer activity against human MCF7 cells after 48 hrs by sulforhodamine B assay; type: functional, cell-based; how it was run: as §3
UACC-62 = assay: Anticancer activity against human UACC62 cells after 48 hrs by sulforhodamine B assay; type: functional, cell-based; how it was run: as §3
[6] = system: Paracoccidioides brasiliensis; assay: Antifungal activity against Paracoccidioides brasiliensis Pb18 after 10 days by broth microdilution method in presence of 1 M osmotic stabilizer sorbitol; type: functional; conditions: 240 h
[7] = Homo sapiens, TK-10, 48 h, read-out: IC50
[8] = Homo sapiens, Jurkat, 48 h, read-out: IC50
[9] = Homo sapiens, MCF7, 48 h, read-out: IC50
[10] = Homo sapiens, UACC-62, 48 h, read-out: IC50
[11] = Homo sapiens, HL-60, 48 h, read-out: IC50

| Compound | MIC (Candida tropicalis [1]) [µg/mL] | MIC (Candida albicans) [µg/mL] | MIC [2] [µg/mL] | MIC (Candida parapsilosis) [µg/mL] | MIC [3] [µg/mL] | IC50 (HL-60; hl-60) | MIC [4] [µg/mL] | IC50 (TK-10; [7]) [µg/mL] | MIC (Candida tropicalis [5]) [µg/mL] | IC50 (Jurkat; [8]) [µg/mL] | IC50 (MCF7; [9]) [µg/mL] | IC50 (UACC-62; [10]) [µg/mL] | MIC [6] [µg/mL] | IC50 (HL-60; [11]) [µg/mL] | IC50 (TK-10; tk-10) | IC50 (Jurkat; jurkat) | IC50 (MCF7; mcf7) | IC50 (UACC-62; uacc-62) |
| --- | --- | --- | --- | --- | --- | --- | --- | --- | --- | --- | --- | --- | --- | --- | --- | --- | --- | --- |
| O=C(/C=C/c1ccc2c(ccc[n+]2[O-])c1)c1ccc([N+](=O)[O-])cc1 | > 500 | > 500 | > 500 | > 500 | 500 (≈ 1560 µM) |  |  |  |  |  |  |  |  |  |  |  |  |  |
| O=C(/C=C/c1ccc2c(ccc[n+]2[O-])c1)c1ccc(F)cc1 | > 500 | > 500 | 62.5 (≈ 213 µM) | > 500 | 1.9 (≈ 6.48 µM) | Not Active | > 31.2 | 0.19 (≈ 0.648 µM) | > 31.2 | 71.9 (≈ 245 µM) | 4.3 (≈ 14.7 µM) | 2.75 (≈ 9.38 µM) | 1.9 |  |  |  |  |  |
| O=C(/C=C/c1ccc2c(ccc[n+]2[O-])c1)c1ccc(Br)cc1 | > 500 | > 500 | 62.5 (≈ 176 µM) | > 500 | 62.5 (≈ 176 µM) |  |  | 1.1 (≈ 3.11 µM) |  | 65.5 (≈ 185 µM) | 6.6 (≈ 18.6 µM) | 4.7 (≈ 13.3 µM) |  | 2.6 (≈ 7.34 µM) |  |  |  |  |
| O=C(/C=C/c1ccc2c(ccc[n+]2[O-])c1)c1ccc(Cl)cc1 | > 500 | > 500 | 250 (≈ 807 µM) | > 500 | 15.5 (≈ 50 µM) |  | > 31.2 | 1.7 (≈ 5.49 µM) | > 31.2 | 4.9 (≈ 15.8 µM) | 6.6 (≈ 21.3 µM) | 4.9 (≈ 15.8 µM) | 15.6 | 33.8 (≈ 109 µM) |  |  |  |  |
| C[n+]1cccc2cc(/C=C/C(=O)c3ccccc3)ccc21.[I-] | 125 | > 500 | 31.2 | > 500 | 500 | Not Active |  |  |  |  |  |  |  |  | Not Active | Not Active | Not Active | Not Active |
| Cc1ccc(C(=O)/C=C/c2ccc3c(ccc[n+]3C)c2)cc1.[I-] | 15.6 | 125 | 7.8 | > 500 | 62.5 | Not Active | 15.5 |  | 62.5 |  |  |  | > 31.2 |  | Not Active | Not Active | Not Active | Not Active |
| C[n+]1cccc2cc(/C=C/C(=O)c3ccc([N+](=O)[O-])cc3)ccc21.[I-] | 250 | > 500 | 31.2 | > 500 | 250 | Not Active | 62.5 |  | > 31.2 |  |  |  | > 31.2 |  | Not Active | Not Active | Not Active | Not Active |
| C[n+]1cccc2cc(/C=C/C(=O)c3ccc(F)cc3)ccc21.[I-] | 62.5 | 500 | 15.6 | > 500 |  | Not Active | 62.5 |  | > 31.2 |  |  |  | > 31.2 |  | Not Active | Not Active | Not Active | Not Active |
| C[n+]1cccc2cc(/C=C/C(=O)c3ccc(Br)cc3)ccc21.[I-] | 15.6 | 250 | 7.8 | 125 | 31.2 | Not Active | 7.8 |  | 15.6 | 7.3 |  |  | 31.2 |  | Not Active |  | Not Active | Not Active |
| C[n+]1cccc2cc(/C=C/C(=O)c3ccc(Cl)cc3)ccc21.[I-] | 31.2 | 500 | 15.6 | > 500 | 125 |  | 15.6 |  | 31.2 | 4.9 |  |  | > 31.2 | 9.9 | Not Active |  | Not Active | Not Active |
| C[C@@H]1[C@H](O)[C@@H](C)/C=C/C=C/C=C/C=C/C=C/C=C/C=C/[C@H](O[C@@H]2O[C@H](C)[C@@H](O)[C@H](N)[C@@H]2O)C[C@@H]2O[C@](O)(C[C@@H](O)C[C@@H](O)[C@H](O)CC[C@@H](O)C[C@@H](O)CC(=O)O[C@H]1C)C[C@H](O)[C@H]2C(=O)O [AMPHOTERICIN B] | 0.25 (≈ 0.271 µM) | 1 (≈ 1.08 µM) | 1.2 (≈ 1.3 µM) | 0.5 (≈ 0.541 µM) | 0.006 (≈ 0.00649 µM) |  |  |  |  |  |  |  |  |  |  |  |  |  |
| COc1cc([C@@H]2c3cc4c(cc3[C@@H](O[C@@H]3O[C@@H]5CO[C@@H](C)O[C@H]5[C@H](O)[C@H]3O)[C@H]3COC(=O)[C@H]23)OCO4)cc(OC)c1O [ETOPOSIDE] |  |  |  |  |  |  |  | 20.4 (≈ 34.7 µM) |  | 2.8 (≈ 4.76 µM) | 0.03 (≈ 0.051 µM) | 1.4 (≈ 2.38 µM) |  | 0.47 (≈ 0.799 µM) |  |  |  |  |
